Reference: ChEMBL document CHEMBL1158182, “Antifungal activity of chalcones: a mechanistic study using various yeast strains” (Eur J Med Chem, 2008)
Values after ≈ are worked out from the molar mass of the structure shown. Active and inactive are the calls of the source. No cut-off for these calls is given here.

How the values were obtained:
Kluyveromyces lactis [1] = assay: Antifungal activity against Kluyveromyces lactis 1-6A with MATalpha uraA lys arg genotype by agar dilution method; type: functional
Procedure, shortened: (§1)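 S. cerevisiae and K. lactis strains were tested by agar dilution on rich YPD agar at 30 °C. Compound stocks in 96% EtOH were added to the medium to give […]. Cells were suspended in water, serially diluted to 10^9–10^3 cells/ml, and plated with a metal replicator. MIC was read from growth.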

Ogataea angusta [2] = assay: Antifungal activity against Hansenula polymorpha AS1 with gsh1 genotype with cellular density of 10^9 cells/ml at 40 uM by agar dilution method; type: functional, organism-based
Ogataea angusta [3] = assay: Antifungal activity against Hansenula polymorpha AS1 with gsh1 genotype at 20 to 30 uM after 1 day by agar dilution method; type: functional, organism-based
Ogataea angusta [4] = assay: Antifungal activity against Hansenula polymorpha AS1 with gsh1 genotype with cellular density of 10^3 cells/ml at >40 uM by agar dilution method; type: functional, organism-based
Ogataea angusta [5] = assay: Antifungal activity against Hansenula polymorpha AS2 with gsh2 genotype at 20 to 30 uM after 1 day by agar dilution method; type: functional, organism-based
Kluyveromyces lactis [6] = assay: Antifungal activity against Kluyveromyces lactis 2-18B with MATalpha metA1 ura3 leu2 genotype by agar dilution method; type: functional; procedure, shortened: as §1
Ogataea angusta [7] = assay: Antifungal activity against Hansenula polymorpha M2 with met2 genotype by agar dilution method; type: functional
Procedure, shortened: (§2)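 H. polymorpha strains were tested by agar dilution on rich YPD agar at 37 °C. Compound stocks in 96% EtOH were mixed into the medium to give […]. Cells were suspended in water, serially diluted to 10^9, 10^7, 10^5 and 10^3 cells/ml, and applied to the agar with a metal replicator. MIC was read from growth.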

Saccharomyces cerevisiae [8] = assay: Antifungal activity against diploid Saccharomyces cerevisiae 29a by agar dilution method; type: functional; procedure, shortened: as §1
Ogataea angusta [9] = assay: Antifungal activity against Hansenula polymorpha 2a with cys1 genotype with cellular density of 10^3 cells/ml at >40 uM by agar dilution method; type: functional, organism-based
Ogataea angusta [10] = assay: Antifungal activity against Hansenula polymorpha M4 with met4 genotype by agar dilution method; type: functional; procedure, shortened: as §2
Ogataea angusta [11] = assay: Antifungal activity against Hansenula polymorpha CD3 with ade1 leu2 cds3 genotype by agar dilution method; type: functional; procedure, shortened: as §2
Saccharomyces cerevisiae [12] = assay: Antifungal activity against haploid Saccharomyces cerevisiae 1169 by agar dilution method; type: functional; procedure, shortened: as §1
Ogataea angusta [13] = assay: Antifungal activity against Hansenula polymorpha 2a with arg1 leu2 ura3 cys1 genotype by agar dilution method; type: functional; procedure, shortened: as §2
Saccharomyces cerevisiae [14] = assay: Antifungal activity against haploid Saccharomyces cerevisiae YSH1170 by agar dilution method; type: functional; procedure, shortened: as §1
Saccharomyces cerevisiae [15] = assay: Antifungal activity against diploid Saccharomyces cerevisiae 1a by agar dilution method; type: functional; procedure, shortened: as §1
Saccharomyces cerevisiae [16] = assay: Antifungal activity against haploid Saccharomyces cerevisiae 2180 by agar dilution method; type: functional; procedure, shortened: as §1
Ogataea angusta [17] = assay: Antifungal activity against Hansenula polymorpha CD2 with ade1 leu2 cds2 genotype by agar dilution method; type: functional; procedure, shortened: as §2
Ogataea angusta [18] = assay: Antifungal activity against Hansenula polymorpha AS1 with arg1 gsh2delta genotype by agar dilution method; type: functional; procedure, shortened: as §2
Ogataea angusta [19] = assay: Antifungal activity against Hansenula polymorpha WT1 with cellular density of 10^3 cells/ml at >40 uM by agar dilution method; type: functional, organism-based
Ogataea angusta [20] = assay: Antifungal activity against Hansenula polymorpha AS2 with gsh2 genotype with cellular density of 10^9 cells/ml at 40 uM by agar dilution method; type: functional, organism-based
Ogataea angusta [21] = assay: Antifungal activity against Hansenula polymorpha WT1 at 20 to 30 uM after 1 day by agar dilution method; type: functional, organism-based
Ogataea angusta [22] = assay: Antifungal activity against Hansenula polymorpha AU05 with ade3 ura3 genotype by agar dilution method; type: functional; procedure, shortened: as §2
Ogataea angusta [23] = assay: Antifungal activity against Hansenula polymorpha WT1 with ade1 ura3 genotype by agar dilution method; type: functional; procedure, shortened: as §2
Ogataea angusta [24] = assay: Antifungal activity against Hansenula polymorpha CRD2 with leu2 CDR2 genotype by agar dilution method; type: functional; procedure, shortened: as §2
Ogataea angusta [25] = assay: Antifungal activity against Hansenula polymorpha 2a with cys1 genotype with cellular density of 10^9 cells/ml at 40 uM by agar dilution method; type: functional, organism-based
Ogataea angusta [26] = assay: Antifungal activity against Hansenula polymorpha WT2 with ade1 met6 genotype by agar dilution method; type: functional; procedure, shortened: as §2
Ogataea angusta [27] = assay: Antifungal activity against Hansenula polymorpha MC1 with met2 cys1 genotype by agar dilution method; type: functional; procedure, shortened: as §2
Ogataea angusta [28] = assay: Antifungal activity against Hansenula polymorpha 2a with cys1 genotype at 20 to 30 uM after 1 day by agar dilution method; type: functional, organism-based
Kluyveromyces lactis [29] = assay: Antifungal activity against Kluyveromyces lactis 2-19B with MATalpha ura lys arg genotype by agar dilution method; type: functional; procedure, shortened: as §1
Saccharomyces cerevisiae [30] = assay: Antifungal activity against haploid Saccharomyces cerevisiae YSH1171 by agar dilution method; type: functional; procedure, shortened: as §1
Ogataea angusta [31] = assay: Antifungal activity against Hansenula polymorpha 2b with arg1 ade1 leu2 genotype by agar dilution method; type: functional; procedure, shortened: as §2
Ogataea angusta [32] = assay: Antifungal activity against Hansenula polymorpha CTA1 with leu2 cat1 genotype by agar dilution method; type: functional
Procedure, shortened: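 MICs by agar dilution on rich YPD medium. Compounds were added from 96% EtOH stocks to give final agar concentrations of 20 to 50 (units as printed in the source). Cells were suspended in water, serially diluted to 10^9, 10^7, 10^5 and 10^3 cells/ml, and spotted onto agar with a metal replicator. Incubation was at 37 °C for H. polymorpha and 30 °C for S. cerevisiae.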

Ogataea angusta [33] = assay: Antifungal activity against Hansenula polymorpha AS2 with gsh2 genotype with cellular density of 10^3 cells/ml at >40 uM by agar dilution method; type: functional, organism-based
Saccharomyces cerevisiae [34] = assay: Antifungal activity against haploid Saccharomyces cerevisiae FY4 by agar dilution method; type: functional; procedure, shortened: as §1
Saccharomyces cerevisiae [35] = assay: Antifungal activity against haploid Saccharomyces cerevisiae Sigma 1278b by agar dilution method; type: functional; procedure, shortened: as §1
[36] = Stability of compound in liquid YPD media after 48 hrs by UV spectrophotometry; type: physicochemical
Procedure, shortened: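 Compound from a 96% EtOH stock was added to liquid YPD to […]. The medium was inoculated with 10^5 cells/ml of H. polymorpha WT1 and incubated at 37 °C. Samples were taken at 24 and 48 h and centrifuged, and compound in the supernatant was measured by absorbance at 308 nm. Controls had no cells. Assays were run in triplicate.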

Saccharomyces cerevisiae [37] = assay: Antifungal activity against haploid Saccharomyces cerevisiae 10560-6B by agar dilution method; type: functional; procedure, shortened: as §1
Saccharomyces cerevisiae [38] = assay: Antifungal activity against haploid Saccharomyces cerevisiae 1S by agar dilution method; type: functional; procedure, shortened: as §1
Ogataea angusta [39] = assay: Antifungal activity against Hansenula polymorpha R3 with rgh3 genotype by agar dilution method; type: functional; procedure, shortened: as §2
Ogataea angusta [40] = assay: Antifungal activity against Hansenula polymorpha WT1 with cellular density of 10^9 cells/ml at 40 uM by agar dilution method; type: functional, organism-based
Ogataea angusta [41] = assay: Antifungal activity against Hansenula polymorpha CD1 with ade1 leu2 cds1 genotype by agar dilution method; type: functional; procedure, shortened: as §2
Ogataea angusta [42] = assay: Antifungal activity against Hansenula polymorpha D22 with arg1/arg1 ade1/ADE1 leu2/leu2 URA3/ura3 CYS1/cys1 genotype by agar dilution method; type: functional; procedure, shortened: as §2

**Q.** With O=C(/C=C/c1ccccc1)c1ccccc1 [CHALCONE] as the compound, how does the MIC (Kluyveromyces lactis [1]) read?
**A.** The MIC was < 20 µg/mL.

**Q.** And the Activity (Ogataea angusta [2])?
**A.** The Activity was “inactive”.

**Q.** What about the Activity (Ogataea angusta [3]) of the same compound?
**A.** The Activity was “Active”.

**Q.** What about the Activity (Ogataea angusta [4]) of the same compound?
**A.** Its Activity is “Active”.

**Q.** What about the Activity (Ogataea angusta [5]) of the same compound?
**A.** The Activity was “Active”.

**Q.** What about the MIC (Kluyveromyces lactis [6]) of the same compound?
**A.** Its MIC is < 20 µg/mL.

**Q.** What about the MIC (Ogataea angusta [7]) of the same compound?
**A.** The MIC was 30 µg/mL (≈ 144 µM).

**Q.** And the MIC (Saccharomyces cerevisiae [8])?
**A.** The MIC was > 40 µg/mL.

**Q.** What about the Activity (Ogataea angusta [9]) of the same compound?
**A.** The Activity was “Active”.

**Q.** And the MIC (Ogataea angusta [10])?
**A.** The MIC was < 20 µg/mL.

**Q.** And the MIC (Ogataea angusta [11])?
**A.** The MIC was 30 µg/mL (≈ 144 µM).

**Q.** What about the MIC (Saccharomyces cerevisiae [12]) of the same compound?
**A.** Its MIC is > 40 µg/mL.

**Q.** What about the MIC (Ogataea angusta [13]) of the same compound?
**A.** The MIC was 25 µg/mL (≈ 120 µM).

**Q.** And the MIC (Saccharomyces cerevisiae [14])?
**A.** Its MIC is > 40 µg/mL.

**Q.** What about the MIC (Saccharomyces cerevisiae [15]) of the same compound?
**A.** Its MIC is > 40 µg/mL.

**Q.** And the MIC (Saccharomyces cerevisiae [16])?
**A.** Its MIC is > 40 µg/mL.

**Q.** And the MIC (Ogataea angusta [17])?
**A.** The MIC was 30 µg/mL (≈ 144 µM).

**Q.** What about the MIC (Ogataea angusta [18]) of the same compound?
**A.** The MIC was 20 µg/mL (≈ 96 µM).

**Q.** What about the Activity (Ogataea angusta [19]) of the same compound?
**A.** The Activity was “Active”.

**Q.** What about the Activity (Ogataea angusta [20]) of the same compound?
**A.** The Activity was “inactive”.

**Q.** And the Activity (Ogataea angusta [21])?
**A.** Its Activity is “Active”.

**Q.** And the MIC (Ogataea angusta [22])?
**A.** Its MIC is < 20 µg/mL.

**Q.** And the MIC (Ogataea angusta [23])?
**A.** Its MIC is 30 µg/mL (≈ 144 µM).

**Q.** And the MIC (Ogataea angusta [24])?
**A.** Its MIC is > 40 µg/mL.

**Q.** And the Activity (Ogataea angusta [25])?
**A.** Its Activity is “inactive”.

**Q.** What about the MIC (Ogataea angusta [26]) of the same compound?
**A.** The MIC was 30 µg/mL (≈ 144 µM).

**Q.** And the MIC (Ogataea angusta [27])?
**A.** Its MIC is 20 µg/mL (≈ 96 µM).

**Q.** What about the Activity (Ogataea angusta [28]) of the same compound?
**A.** Its Activity is “Active”.

**Q.** And the MIC (Kluyveromyces lactis [29])?
**A.** Its MIC is 25 µg/mL (≈ 120 µM).

**Q.** And the MIC (Saccharomyces cerevisiae [30])?
**A.** The MIC was > 40 µg/mL.

**Q.** What about the MIC (Ogataea angusta [31]) of the same compound?
**A.** Its MIC is 30 µg/mL (≈ 144 µM).

**Q.** What about the MIC (Ogataea angusta [32]) of the same compound?
**A.** The MIC was 30 µg/mL (≈ 144 µM).

**Q.** And the Activity (Ogataea angusta [33])?
**A.** The Activity was “Active”.

**Q.** What about the MIC (Saccharomyces cerevisiae [34]) of the same compound?
**A.** Its MIC is > 40 µg/mL.

**Q.** What about the MIC (Saccharomyces cerevisiae [35]) of the same compound?
**A.** The MIC was > 40 µg/mL.

**Q.** And the Activity [36]?
**A.** Its Activity is 7.1 µg/mL.

**Q.** And the MIC (Saccharomyces cerevisiae [37])?
**A.** The MIC was > 40 µg/mL.

**Q.** And the MIC (Saccharomyces cerevisiae [38])?
**A.** The MIC was > 40 µg/mL.

**Q.** And the MIC (Ogataea angusta [39])?
**A.** Its MIC is > 40 µg/mL.

**Q.** And the Activity (Ogataea angusta [40])?
**A.** Its Activity is “inactive”.

**Q.** What about the MIC (Ogataea angusta [41]) of the same compound?
**A.** The MIC was 30 µg/mL (≈ 144 µM).

**Q.** What about the MIC (Ogataea angusta [42]) of the same compound?
**A.** The MIC was 30 µg/mL (≈ 144 µM).
